Measurements published in ChEMBL document CHEMBL1124745, “Acyclic purine phosphonate analogues as antiviral agents. Synthesis and structure-activity relationships” (J Med Chem, 1990).
In brackets after ≈: the same amount, converted by molar mass.

What was measured:
Vero = assay: Evaluated for the antiviral activity against Vero cells by proliferation assays (in uninfected cells); assay type: functional; settings: Chlorocebus sabaeus, read-out: ID50 (the source's name)
Method in brief: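 Cell proliferation assay in uninfected Vero cells; ID50 in µg/mL.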

[1] = Evaluated for the dissociation constant; assay type: ADME; settings: read-out: pKa2
Human alphaherpesvirus 1 [2] = assay: Evaluated for the antiviral activity against Herpes simplex virus type 1 (HSV-1) strain BWS by the plaque reduction assay; assay type: functional; settings: read-out: ID50 (the source's name)
Method in brief: (§1)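 Plaque reduction in Vero cells: about 50 PFU HSV per well adsorbed 1 h with intermittent shaking. Inoculum removed; 10% EMEM with 2-fold drug dilutions added in triplicate, with no-drug virus controls. 48 h at 37 °C, 5% CO2, then Giemsa stain and plaque count. ID50 is the concentration giving 50% plaque reduction versus control.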

Human alphaherpesvirus 2 [3] = assay: Evaluated for the antiviral activity against Herpes simplex virus type 2 (HSV-2) strain G by the plaque reduction assay; assay type: functional; settings: read-out: ID50 (the source's name); method in brief: as §1
[4] = Evaluated for the rate of phosphorylation with bovine brain guanylate kinase.; assay type: ADME, Bos taurus; settings: cattle
guanylate kinase = assay: Evaluated for the kinetic parameter Km, with bovine brain guanylate kinase.; assay type: ADME, Bos taurus; settings: cattle
Human alphaherpesvirus 2 [5] = assay: Evaluated for the antiviral activity against Herpes simplex virus type 2 (HSV-2) with strain G by the plaque reduction assay; assay type: functional; settings: read-out: ID50 (the source's name); method in brief: as §1
CCRF-CEM [6] = assay: Evaluated for the anticellular activity against CEM cells by dye-exclusion method; assay type: functional; settings: Homo sapiens, read-out: ID50 (the source's name)
Method in brief: (§2)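 CEM cells, uninfected; cell count by dye exclusion; ID50 in µg/mL.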

[7] = test system: Human immunodeficiency virus 1; assay: Evaluated for the antiretroviral activity against Human immunodeficiency virus type 1; assay type: functional; settings: read-out: ID50 (the source's name)
Method in brief: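 CEM-F cells infected with about 30 TCID50 of HIV (LAV strain) for 45 min at 37 °C. Compound added at various concentrations, then 8-day incubation. p24 gag protein in culture supernatant measured by enzyme-capture ELISA. ID50 (µg/mL) is the dose inhibiting 50% of virus expression.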

[8] = test system: Rauscher murine leukemia virus; assay: Evaluated for the antiretroviral activity against Rauscher murine leukemia virus (R-MuLV); assay type: functional; settings: read-out: ID50 (the source's name)
Method in brief: (§3)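 Rauscher murine leukemia virus tested by UV-XC plaque assay; ID50 in µg/mL.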

Human betaherpesvirus 5 [9] = assay: Evaluated for the antiviral activity against Human cytomegalovirus (HCMV) strain AD-169 by the plaque reduction assay; assay type: functional; settings: read-out: ID50 (the source's name)
Method in brief: (§4)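 HCMV AD169 grown and titered at 37 °C in MRC-5 human embryonic lung diploid cells. Plaque reduction assay in MRC-5 with 2-fold drug dilutions in triplicate and no-drug virus controls. ID50 is the concentration reducing plaques by 50% versus control.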

Human alphaherpesvirus 1 [10] = assay: (§5) Evaluated for the antiviral activity against Herpes simplex virus type 1 (HSV-1).; assay type: organism-based; settings: read-out: ID50 (the source's name); method in brief: as §1
CCRF-CEM [11] = assay: Evaluated for the anticellular activity against CEM cells; assay type: functional; settings: Homo sapiens, read-out: ID50 (the source's name); method in brief: as §2
[12] = test system: Rauscher murine leukemia virus; assay: Evaluated for the antiretroviral activity against Rauscher-murine leukemia virus (R-MuLV); assay type: functional; settings: read-out: ID50 (the source's name); method in brief: as §3
Human alphaherpesvirus 1 [13] = assay: as §5; assay type: functional; settings: read-out: ID50 (the source's name); method in brief: as §1
[14] = Evaluated for the second dissociation constant; assay type: ADME; settings: read-out: pKa2
Bos taurus = organism: Bos taurus; assay: Evaluated for the rate of phosphorylation with bovine brain guanylate kinase; assay type: ADME; settings: cattle, in vivo
Human betaherpesvirus 5 [15] = assay: Evaluated for the antiviral activity against Human cytomegalovirus (HCMV) with strain AD-169 by the plaque reduction assay; assay type: functional; settings: read-out: ID50 (the source's name); method in brief: as §4

Row | SMILES | IC50 (Vero) [µg/mL] | pKa [1] | IC50 (Human alphaherpesvirus 1 [2]) [µg/mL] | IC50 (Human alphaherpesvirus 2 [3]) [µg/mL] | Km (guanylate kinase) [mM] | IC50 [7] [µg/mL] | also measured
1 | Nc1nc(O)c2ncn(CCCC(F)(F)P(=O)(O)O)c2n1 | 100 (≈ 309 µM) | 5.52 | > 100 | > 100 |  |  | 
2 | Nc1nc2c(ncn2[C@@H]2O[C@H](COP(=O)(O)O)[C@H](O)[C@@H]2O)c(=O)[nH]1 [E626] |  |  |  |  | 3.3 |  | Relative Vmax [4]: 100
3 | Nc1nc(O)c2ncn(CCCCP(=O)(O)O)c2n1 | 100 (≈ 348 µM) | 7.08 | > 100 |  |  |  | IC50 (Human alphaherpesvirus 2 [5]): > 100 µg/mL
4 | Cc1cn([C@H]2C[C@H](N=[N+]=[N-])[C@@H](CO)O2)c(=O)[nH]c1=O [ZIDOVUDINE] |  |  |  |  |  | 0.05 (≈ 0.187 µM) | IC50 (CCRF-CEM [6]): > 50 µg/mL; IC50 [8]: 0.001 µg/mL (≈ 0.00374 µM)
5 | Nc1nc2c(ncn2COCCO)c(=O)[nH]1 [ACYCLOVIR] | 100 (≈ 444 µM) |  | 0.5 (≈ 2.22 µM) | 2.4 (≈ 10.7 µM) |  |  | IC50 (Human betaherpesvirus 5 [9]): 38.4 µg/mL (≈ 171 µM)
6 | Nc1nc(O)c2ncn(CCSCP(=O)(O)O)c2n1 | 100 (≈ 328 µM) | 6.59 | > 100 | > 100 |  |  | 
7 | Nc1ncnc2c1ncn2CCOCP(=O)(O)O [ADEFOVIR] | > 100 |  | 21 (≈ 76.9 µM) | 9.4 (≈ 34.4 µM) |  | 3 (≈ 11 µM) | IC50 (Human betaherpesvirus 5 [9]): 0.93 µg/mL (≈ 3.4 µM); IC50 (CCRF-CEM [6]): > 100 µg/mL; IC50 [8]: 0.05 µg/mL (≈ 0.183 µM)
8 | Nc1nc(O)c2ncn(CCCOCP(=O)(O)O)c2n1 | 76 (≈ 251 µM) |  | 65.5 (≈ 216 µM) | > 100 | 4.7 | 7.8 (≈ 25.7 µM) | IC50 (Human betaherpesvirus 5 [9]): 6 µg/mL (≈ 19.8 µM); IC50 (Human alphaherpesvirus 1 [10]): 65.5 µg/mL (≈ 216 µM); Relative Vmax [4]: 0.0024; IC50 [8]: 0.04 µg/mL (≈ 0.132 µM); IC50 (CCRF-CEM [11]): > 100 µg/mL
9 | Nc1nc2c(ncn2COCCP(=O)(O)O)c(=O)[nH]1 | 100 (≈ 346 µM) | 6.76 | > 100 |  |  |  | IC50 (Human alphaherpesvirus 2 [5]): > 100 µg/mL; IC50 (Human alphaherpesvirus 1 [10]): > 145 µg/mL
10 | Nc1nc(O)c2ncn(CCCCOCP(=O)(O)O)c2n1 | 100 (≈ 315 µM) |  | > 100 | > 100 |  |  | IC50 (Human alphaherpesvirus 1 [10]): > 145 µg/mL
11 | Nc1nc2c(ncn2CCOCP(=O)(O)O)c(=O)[nH]1 [GS-438] | 5 (≈ 17.3 µM) | 6.52 | 0.08 (≈ 0.277 µM) | 0.69 (≈ 2.39 µM) | 2.7 | > 10 | IC50 (Human betaherpesvirus 5 [9]): 0.04 µg/mL (≈ 0.138 µM); IC50 [12]: 0.001 µg/mL (≈ 0.00346 µM); Relative Vmax [4]: 0.11; IC50 (Human alphaherpesvirus 1 [13]): 0.1 µg/mL (≈ 0.346 µM); IC50 (CCRF-CEM [11]): 10 µg/mL (≈ 34.6 µM)
12 | Nc1ncnc2c1ncn2CCCOCP(=O)(O)O | 100 (≈ 348 µM) |  | > 100 | > 100 |  |  | 
13 | Cc1cn([C@H]2C[C@H](O)[C@@H](COP(=O)(O)O)O2)c(=O)[nH]c1=O [THYMIDINE MONOPHOSPHATE] |  |  |  |  |  |  | pKa [14]: 6.5
14 | CC(COCP(=O)(O)O)n1cnc2c(O)nc(N)nc21 (stereo not drawn) | 60 (≈ 198 µM) |  | 2.92 (≈ 9.63 µM) |  | 3.9 | 8.4 (≈ 27.7 µM) | IC50 (Human alphaherpesvirus 2 [5]): 3.29 µg/mL (≈ 10.9 µM); IC50 (CCRF-CEM [6]): > 100 µg/mL; IC50 (Human alphaherpesvirus 1 [10]): 3 µg/mL (≈ 9.89 µM); Relative Vmax (Bos taurus): 0.073; IC50 (Human betaherpesvirus 5 [15]): 0.4 µg/mL (≈ 1.32 µM)
15 | Nc1nc2c(ncn2[C@H]2C[C@H](O)[C@@H](COP(=O)(O)O)O2)c(=O)[nH]1 |  |  |  |  | 1.2 |  | Relative Vmax [4]: 14
